Measured values from ChEMBL document CHEMBL1255444, “In vitro antibacterial activities of JNJ-Q2, a new broad-spectrum fluoroquinolone” (Antimicrob Agents Chemother, 2010).
Converted amounts (≈) assume the structure as drawn.

How the values were obtained:
Streptococcus pneumoniae [1] = assay: Antibacterial activity against Streptococcus pneumoniae isolate OC6608 assessed as log reduction in bacterial growth at 4 times MIC measured at 24 hrs by time-kill assay; type: functional
How it was run: (§1)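 Drug was diluted from 50× stocks made in water or acidified water. Samples were taken at 6 and 24 h and serially diluted onto TSA-5% sheep blood plates. Plates were incubated 20–24 h at 37°C in 5% CO2 before counting CFU. Log10 titer change is given relative to the starting inoculum.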

[2] = Aqueous solubility of the compound; type: physicochemical
Staphylococcus aureus [3] = assay: Antibacterial activity against Staphylococcus aureus […] by broth microdilution method; type: functional
How it was run: (§2)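 CLSI M07-A7 broth microdilution MIC. Medium was cation-adjusted Mueller-Hinton broth. For S. pneumoniae it was Mueller-Hinton supplemented with 5% lysed horse blood. CLSI quality-control strains were included as appropriate.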

Staphylococcus aureus [4] = assay: Antibacterial activity against methicillin-resistant Staphylococcus aureus by broth microdilution method; type: functional; how it was run: as §2
Staphylococcus aureus [5] = assay: Antibacterial activity against methicillin-, ciprofloxacin-resistant Staphylococcus aureus by broth microdilution method; type: functional; how it was run: as §2
[6] = test system: Staphylococcus epidermidis; assay: Antibacterial activity against methicillin-susceptible Staphylococcus epidermidis by broth microdilution method; type: functional
[7] = test system: Staphylococcus epidermidis; assay: Antibacterial activity against methicillin-, ciprofloxacin-resistant Staphylococcus epidermidis by broth microdilution method; type: functional
Enterococcus faecalis = assay: Antibacterial activity against Enterococcus faecalis ATCC 29212 by broth microdilution method; type: functional
How it was run: (§3)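 MICs by CLSI M07-A7 broth microdilution in cation-adjusted Mueller-Hinton medium. For S. pneumoniae the medium was supplemented with 5% lysed horse blood. CLSI quality control strains were run alongside as appropriate.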

Moraxella catarrhalis = assay: Antibacterial activity against Moraxella catarrhalis by broth microdilution method; type: functional; how it was run: as §3
Escherichia coli [8] = assay: Antibacterial activity against ciprofloxacin-susceptible, -intermediate Escherichia coli by broth microdilution method; type: functional
Escherichia coli [9] = assay: Antibacterial activity against ciprofloxacin-resistant Escherichia coli by broth microdilution method; type: functional; how it was run: as §2
Proteus mirabilis = assay: Antibacterial activity against Proteus mirabilis by broth microdilution method; type: functional; how it was run: as §3
Pseudomonas aeruginosa = assay: Antibacterial activity against Pseudomonas aeruginosa ATCC 27853 by broth microdilution method; type: functional; how it was run: as §3
Providencia stuartii = assay: Ratio of Ciprofloxacin MIC90 to compound MIC90 for Providencia stuartii; type: functional
Streptococcus pneumoniae [10] = assay: Antibacterial activity against Streptococcus pneumoniae isolate OC7189 by broth microdilution method; type: functional; how it was run: as §2
Streptococcus pneumoniae [11] = assay: Antibacterial activity against Streptococcus pneumoniae isolate OC6608 assessed as log reduction in bacterial growth at 2 times MIC measured at 6 hrs by time-kill assay; type: functional; how it was run: as §1
Streptococcus pneumoniae [12] = assay: Antibacterial activity against Streptococcus pneumoniae isolate OC6608 assessed as log reduction in bacterial growth at 4 times MIC measured at 6 hrs by time-kill assay; type: functional; how it was run: as §1
Streptococcus pneumoniae [13] = assay: Antibacterial activity against Streptococcus pneumoniae isolate OC5462 by broth microdilution method; type: functional; how it was run: as §2
Streptococcus pneumoniae [14] = assay: Antibacterial activity against Streptococcus pneumoniae isolate OC5462 assessed as log reduction in bacterial growth at 4 times MIC measured at 24 hrs by time-kill assay; type: functional; how it was run: as §1
Streptococcus pneumoniae [15] = assay: Antibacterial activity against Streptococcus pneumoniae isolate OC7376 assessed as log reduction in bacterial growth at 2 times MIC measured at 24 hrs by time-kill assay; type: functional; how it was run: as §1
Streptococcus pneumoniae [16] = assay: Antibacterial activity against Streptococcus pneumoniae isolate OC7368 assessed as log reduction in bacterial growth at 2 times MIC measured at 6 hrs by time-kill assay; type: functional; how it was run: as §1
Streptococcus pneumoniae [17] = assay: Antibacterial activity against Streptococcus pneumoniae isolate OC7368 assessed as log reduction in bacterial growth at 4 times MIC measured at 6 hrs by time-kill assay; type: functional; how it was run: as §1
Streptococcus pneumoniae [18] = assay: Antibacterial activity against Streptococcus pneumoniae isolate OC7368 assessed as log reduction in bacterial growth at 2 times MIC measured at 24 hrs by time-kill assay; type: functional; how it was run: as §1
Streptococcus pneumoniae [19] = assay: Antibacterial activity against Streptococcus pneumoniae isolate OC6610 assessed as log reduction in bacterial growth at 2 times MIC measured at 6 hrs by time-kill assay; type: functional; how it was run: as §1
Streptococcus pneumoniae [20] = assay: Antibacterial activity against Streptococcus pneumoniae isolate OC6610 assessed as log reduction in bacterial growth at 4 times MIC measured at 24 hrs by time-kill assay; type: functional; how it was run: as §1
Staphylococcus aureus [21] = assay: Antibacterial activity against methicillin-resistant Staphylococcus aureus isolate OC12501 by broth microdilution method; type: functional; how it was run: as §2
Staphylococcus aureus [22] = assay: Antibacterial activity against methicillin-resistant Staphylococcus aureus isolate OC2838 by broth microdilution method; type: functional; how it was run: as §2
Staphylococcus aureus [23] = assay: Antibacterial activity against methicillin-resistant Staphylococcus aureus isolate OC8525 harboring wild type quinolone resistance-determining region assessed as log reduction in bacterial growth at 4 times MIC measured at 24 hrs by time-kill assay; type: functional
How it was run: (§4)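 Time-kill in cation-adjusted Mueller-Hinton broth. […] Samples were taken up to 24 h, serially diluted onto TSA and counted after 20–24 h at 37°C. Result is log10 decrease at 24 h from the starting inoculum; detection limit 100 CFU.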

Staphylococcus aureus [24] = assay: Antibacterial activity against methicillin-resistant Staphylococcus aureus isolate OC11696 assessed as log reduction in bacterial growth at 2 times MIC measured at 24 hrs by time-kill assay; type: functional
How it was run: (§5)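 Overnight MRSA cultures were diluted into fresh cation-adjusted Mueller-Hinton broth to about 5 × 10^6 CFU/ml. […] Samples were plated serially diluted on trypticase soy agar, and CFU were counted after 20-24 h at 37°C. Value is the log10 decrease at 24 h from the starting inoculum; detection limit 100 CFU.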

Staphylococcus aureus [25] = assay: Antibacterial activity against methicillin-resistant Staphylococcus aureus isolate OC8530 harboring gyrA S84L and parC I143V mutant gene assessed as log reduction in bacterial growth at 2 times MIC measured at 24 hrs by time-kill assay; type: functional; how it was run: as §4
Staphylococcus aureus [26] = assay: Antibacterial activity against methicillin-resistant Staphylococcus aureus isolate OC4222 harboring gyrA S84L and parC S80F mutant gene assessed as log reduction in bacterial growth at 4 times MIC measured at 24 hrs by time-kill assay; type: functional; how it was run: as §5
Staphylococcus aureus [27] = assay: Antibacterial activity against methicillin-resistant Staphylococcus aureus isolate OC2838 assessed as log reduction in bacterial growth at 4 times MIC measured at 24 hrs by time-kill assay; type: functional; how it was run: as §5
Streptococcus pneumoniae [28] = assay: Antibacterial activity against Streptococcus pneumoniae OC6755 harboring gyrA S81F and parC S79Y mutant gene by agar dilution method; type: functional
How it was run: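 MICs for the resistance-selection studies were determined by CLSI agar dilution on Mueller-Hinton medium. For S. pneumoniae the medium was supplemented with 5% lysed horse blood. For MRSA fluctuation-assay strains an arithmetic agar dilution scheme was used for a more precise MIC.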

Staphylococcus aureus [29] = assay: Antibacterial activity against methicillin-resistant Staphylococcus aureus isolate OC8532 harboring wild type quinolone resistance-determining region by agar dilution method; type: functional
How it was run: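 CLSI agar dilution MIC on cation-adjusted Mueller-Hinton medium. These were the MIC values used for the resistance studies, and CLSI quality-control strains were included as appropriate.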

Compound: COc1c(N2CCC/C(=C(\F)CN)C2)c(F)cc2c(=O)c(C(=O)O)cn(C3CC3)c12 [ACORAFLOXACIN]
- deltalog10CFU/ml (Streptococcus pneumoniae [1]): 7.1
- solubility [2]: 4520 µg/mL (≈ 10800 µM)
- MIC50 (Staphylococcus aureus [3]): 0.12 µg/mL (≈ 0.286 µM)
- MIC90 (Staphylococcus aureus [3]): 0.25 µg/mL (≈ 0.596 µM)
- MIC50 (Staphylococcus aureus [4]): 0.12 µg/mL (≈ 0.286 µM)
- MIC90 (Staphylococcus aureus [4]): 0.25 µg/mL (≈ 0.596 µM)
- MIC50 (Staphylococcus aureus [5]): 0.25 µg/mL (≈ 0.596 µM)
- MIC90 (Staphylococcus aureus [5]): 0.25 µg/mL (≈ 0.596 µM)
- MIC50 [6]: 0.015 µg/mL (≈ 0.0358 µM)
- MIC90 [6]: 0.015 µg/mL (≈ 0.0358 µM)
- MIC50 [7]: 0.12 µg/mL (≈ 0.286 µM)
- MIC90 [7]: 0.25 µg/mL (≈ 0.596 µM)
- MIC50 (Enterococcus faecalis): 0.06 µg/mL (≈ 0.143 µM)
- MIC90 (Enterococcus faecalis): 0.5 µg/mL (≈ 1.19 µM)
- MIC (Moraxella catarrhalis): ≤ 0.015 µg/mL
- MIC50 (Moraxella catarrhalis): ≤ 0.015 µg/mL
- MIC90 (Moraxella catarrhalis): ≤ 0.015 µg/mL
- MIC50 (Escherichia coli [8]): 0.06 µg/mL (≈ 0.143 µM)
- MIC90 (Escherichia coli [8]): 0.25 µg/mL (≈ 0.596 µM)
- MIC50 (Escherichia coli [9]): 4 µg/mL (≈ 9.54 µM)
- MIC90 (Escherichia coli [9]): 16 µg/mL (≈ 38.1 µM)
- MIC50 (Proteus mirabilis): 0.25 µg/mL (≈ 0.596 µM)
- MIC90 (Proteus mirabilis): 0.5 µg/mL (≈ 1.19 µM)
- MIC50 (Pseudomonas aeruginosa): 1 µg/mL (≈ 2.38 µM)
- MIC90 (Pseudomonas aeruginosa): 2 µg/mL (≈ 4.77 µM)
- Ratio (Providencia stuartii): 16
- MIC (Streptococcus pneumoniae [10]): 0.015 µg/mL (≈ 0.0358 µM)
- deltalog10CFU/ml (Streptococcus pneumoniae [11]): 3.8
- deltalog10CFU/ml (Streptococcus pneumoniae [12]): 4.7
- MIC (Streptococcus pneumoniae [13]): 0.06 µg/mL (≈ 0.143 µM)
- deltalog10CFU/ml (Streptococcus pneumoniae [14]): 6.8
- deltalog10CFU/ml (Streptococcus pneumoniae [15]): 6.8
- deltalog10CFU/ml (Streptococcus pneumoniae [16]): 4
- deltalog10CFU/ml (Streptococcus pneumoniae [17]): 3.7
- deltalog10CFU/ml (Streptococcus pneumoniae [18]): 7.2
- deltalog10CFU/ml (Streptococcus pneumoniae [19]): 3.4
- deltalog10CFU/ml (Streptococcus pneumoniae [20]): 6.9
- MIC (Staphylococcus aureus [21]): 0.06 µg/mL (≈ 0.143 µM)
- MIC (Staphylococcus aureus [22]): 0.25 µg/mL (≈ 0.596 µM)
- deltalog10CFU/ml (Staphylococcus aureus [23]): 5
- deltalog10CFU/ml (Staphylococcus aureus [24]): 6.5
- deltalog10CFU/ml (Staphylococcus aureus [25]): 6.3
- deltalog10CFU/ml (Staphylococcus aureus [26]): 4.2
- deltalog10CFU/ml (Staphylococcus aureus [27]): 4.5
- MIC (Streptococcus pneumoniae [28]): 0.12 µg/mL (≈ 0.286 µM)
- MIC (Staphylococcus aureus [29]): 0.008 µg/mL (≈ 0.0191 µM)
